For six compounds, Activity and MIC results are on record in ChEMBL document CHEMBL1157252, “Antibacterial galloylated alkylphloroglucinol glucosides from myrtle (Myrtus communis)” (2006).

In brackets after ≈: the same amount, converted by molar mass. Activity calls are given as the source filed them. No cut-off for these calls is given here.

The subject of assay [1] is Staphylococcus aureus. Put plainly: Antibacterial activity against Staphylococcus aureus RN4220 expressing MsrA efflux transporter at 256 ug/mL after 18 hrs by microtiter plate method. Type of assay: functional, organism-based. Put shortly:
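Strain pre-grown on nutrient agar for 24 h at 37 °C. Inoculum matched to the 0.5 McFarland standard in normal saline and diluted to a final 5 × 10^5 cfu/mL in microtiter wells. Plates incubated 18 h at 37 °C. MIC taken as the lowest concentration with no bacterial growth, determined in duplicate.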

Assay [2] deals with Staphylococcus aureus. In words: Antibacterial activity against epidemic methicillin-resistant Staphylococcus aureus 15 expressing MecA at 256 ug/mL after 18 hrs by microtiter plate method. Type of assay: functional, organism-based.
Assay [3] deals with Staphylococcus aureus. Put plainly: Antibacterial activity against methicillin-resistant Staphylococcus aureus XU212 expressing TetK efflux pump and MecA at 256 ug/mL after 18 hrs by microtiter plate method. Type of assay: functional, organism-based.
Assay [4] relates to Staphylococcus aureus. In words: Antibacterial activity against multidrug-resistant Staphylococcus aureus SA-1199B overexpressing NorA efflux transporter at 256 ug/mL after 18 hrs by microtiter plate method. It counts as functional, organism-based.
For assay [5], the system named is Staphylococcus aureus. In words: Antibacterial activity against epidemic methicillin-resistant Staphylococcus aureus 15 expressing MecA after 18 hrs by microtiter plate method. Type of assay: functional. Put shortly: (§1)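 Broth microdilution MIC. Strains were grown on nutrient agar for 24 h at 37 °C. Inoculum was made to the 0.5 McFarland standard in normal saline and diluted to a final 5 × 10^5 cfu/mL. Plates were incubated for 18 h at 37 °C. MIC was taken as the lowest concentration with no observed growth, determined in duplicate.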

The subject of assay [6] is Staphylococcus aureus. In words: Antibacterial activity against methicillin-susceptible Staphylococcus aureus ATCC 25923 after 18 hrs by microtiter plate method. Type of assay: functional. The conditions noted are these: for MIC: ATCC 25923, 18 h. In a few lines: as §1
Assay [7] relates to Staphylococcus aureus. Put plainly: Antibacterial activity against Staphylococcus aureus RN4220 expressing MsrA efflux transporter after 18 hrs by microtiter plate method. Type of assay: functional. The conditions noted are these: for MIC: RN4220, 18 h. Put shortly: as §1
Assay [8] concerns Staphylococcus aureus. Put plainly: Antibacterial activity against multidrug-resistant Staphylococcus aureus SA-1199B overexpressing NorA efflux transporter after 18 hrs by microtiter plate method. It counts as functional. Put shortly:
as §1

For assay [9], the system named is Staphylococcus aureus. In words: Antibacterial activity against methicillin-resistant Staphylococcus aureus XU212 expressing TetK efflux pump and MecA after 18 hrs by microtiter plate method. Type of assay: functional. In a few lines: as §1

For the compound `CC(C)=C[C@@]1(O)C(=O)C(C)(C)C(=O)C(C)(C)[C@@H]1O[C@@H]1O[C@H](COC(=O)c2cc(O)c(O)c(O)c2)[C@@H](O)[C@H](O)[C@H]1O`, the outcome in the assay on Staphylococcus aureus [1], with Staphylococcus aureus [2], in the assay on Staphylococcus aureus [3] and in the assay with Staphylococcus aureus [4] was inactive.
With `CC(C)=C[C@]1(O)C(=O)C(C)(C)C(=O)C(C)(C)[C@@H]1O[C@@H]1O[C@H](COC(=O)c2cc(O)c(O)c(O)c2)[C@@H](O)[C@H](O)[C@H]1O`, the result in the assay on Staphylococcus aureus [1], with Staphylococcus aureus [2], in the assay on Staphylococcus aureus [3] and in the assay on Staphylococcus aureus [4] was inactive.
Consider `CC1(C)C=C2C(=O)C(C)(C)C(=O)C(C)(C)C2(O)OO1` (stereo not drawn), for which the outcome in the assay with Staphylococcus aureus [5], in the assay with Staphylococcus aureus [6], in the assay with Staphylococcus aureus [7], in the assay with Staphylococcus aureus [8] and with Staphylococcus aureus [9] was inactive.
A word on the MIC: it is the least concentration at which growth counts as inhibited. Consider `CC(C)C[C@]1(O)C(=O)C(C)(C)C(=O)C(C)(C)[C@@H]1O[C@@H]1O[C@H](COC(=O)c2cc(O)c(O)c(O)c2)[C@@H](O)[C@H](O)[C@H]1O` [GALLOMYRTUCOMMULONE A], for which the MIC against Staphylococcus aureus [5] was 128 mg/L (≈ 224 µM); in the assay with Staphylococcus aureus [6], 128 mg/L (≈ 224 µM); in the assay with Staphylococcus aureus [7], 128 mg/L (≈ 224 µM); with Staphylococcus aureus [8], 256 mg/L (≈ 449 µM); in the assay on Staphylococcus aureus [9] it was 256 mg/L (≈ 449 µM).
As to `CC(C)CC1(O)C(=O)C(C)(C)C(O[C@@H]2O[C@H](COC(=O)c3cc(O)c(O)c(O)c3)[C@@H](O)[C@H](O)[C@H]2O)C(C)(C)C1=O` (stereo partly drawn) [GALLOMYRTUCOMMULONE B], the MIC with Staphylococcus aureus [5] came out at 128 mg/L (≈ 224 µM); in the assay on Staphylococcus aureus [6], 64 mg/L (≈ 112 µM); in the assay on Staphylococcus aureus [7], 128 mg/L (≈ 224 µM); against Staphylococcus aureus [8], 128 mg/L (≈ 224 µM); against Staphylococcus aureus [9], 128 mg/L (≈ 224 µM).
For `CCn1cc(C(=O)O)c(=O)c2cc(F)c(N3CCNCC3)cc21` [NORFLOXACIN], the MIC against Staphylococcus aureus [5] turned out to be 0.5 mg/L (≈ 1.57 µM); in the assay on Staphylococcus aureus [6] it was 1 mg/L (≈ 3.13 µM); with Staphylococcus aureus [7], 2 mg/L (≈ 6.26 µM); against Staphylococcus aureus [8], 32 mg/L (≈ 100 µM); in the assay on Staphylococcus aureus [9], 4 mg/L (≈ 12.5 µM).
